# Assay results from ChEMBL document CHEMBL3596194, “Design, synthesis and biological evaluation of bivalent benzoxazolone and benzothiazolone ligands as potential anti-inflammatory/analgesic agents” (Bioorg Med Chem, 2015).
# Activity calls are given as the source filed them. The rule behind the calls is not given here.
# System: Mus musculus
# Assay: Antinociceptive activity in ip dosed Swiss mouse assessed as inhibition of acetic acid-induced writhing response at 3 mg/kg, ip administered 30 mins prior to acetic acid challenge measured for 20 mins relative to vehicle-treated control
# Type: functional, organism-based
# Procedure, shortened: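 Mice dosed i.p. with compound or vehicle 15 min before testing, or with indomethacin 3 mg/kg i.p. 30 min before. After 15 min habituation in an enclosure, 0.9% acetic acid given i.p. (1 ml/0.1 kg) and writhes counted for 20 min. Non-responders excluded; n = 4-6; mean ± SD.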
compound,measurement,value
COc1ccc2c(c1)c(CC(=O)O)c(C)n2C(=O)c1ccc(Cl)cc1,inhibition,Active
